For one test, the species on record is Mus musculus. Description: The compound was tested for antidepressant activity by its ability to reverse tetrabenazine induced ptosis in mice, perorally. Type of test: functional. Particulars: po. Summed up:
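Male albino CFI mice (18–22 g), groups of five, dosed po with test drug in methylcellulose suspension (initial screening dose 30 mg/kg). Tetrabenazine methanesulfonate 30 mg/kg was given ip 30 min later, and palpebral opening was scored after 30 min.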

The subject of another test is Rattus norvegicus. Description: The compound was tested for antidepressant activity by its ability to inhibit muricidal intraperitoneally. Particulars: ip. Type of test: functional. Summed up: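 Male Long-Evans rats (200–300 g), groups of five, given test drug ip as a methylcellulose suspension at an initial screening dose of 10 or 20 mg/kg. Mice were presented to the rats 30 min after dosing.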

As usually defined, the ED50 is the dose at which the effect has come halfway, by size or by number of responders. A high value points to weaker potency.

As for `O=S1(=O)c2ccc(C(F)(F)F)cc2Oc2cccnc21`, the ED50 in the test listed under Mus musculus came out at 1 mg/kg; with Rattus norvegicus, 17 mg/kg.
On the same counts, the results for `c1ccc2c(c1)Oc1cccnc1S2` are 8 mg/kg and greater than 10 mg/kg.
On the same counts, the results for `O=S1(=O)c2ccc(Br)cc2Oc2cccnc21` are 15 mg/kg and 7 mg/kg.
On the same counts, the results for `O=[N+]([O-])c1ccc2c(c1)Oc1cccnc1S2` are greater than 30 mg/kg and 7 mg/kg.
As to `Brc1ccc2c(c1)Oc1cccnc1S2`, the results for the ED50 in the test filed under Mus musculus and with Rattus norvegicus were greater than 30 mg/kg and greater than 10 mg/kg, respectively.
For the molecule `O=S1(=O)c2ccc(NO)cc2Oc2cccnc21`, the ED50 in the test listed under Mus musculus is 2 mg/kg; in the test with Rattus norvegicus, greater than 10 mg/kg.
Consider `NS(=O)(=O)c1ccc2c(c1)Oc1cccnc1S2`, for which the ED50 is greater than 30 mg/kg in the test listed under Mus musculus and 8 mg/kg in the test on Rattus norvegicus.
`CN(C)CCCN1c2ccccc2CCc2ccccc21` [IMIPRAMINE]: the values for the ED50 in the test filed under Mus musculus and with Rattus norvegicus were 2 mg/kg and 20 mg/kg, respectively.
Regarding `COc1ccc2c(c1)Oc1cccnc1S2(=O)=O`, the ED50 in the test listed under Mus musculus was greater than 30 mg/kg; in the test on Rattus norvegicus it was greater than 10 mg/kg.
As to `O=[N+]([O-])c1ccc2c(c1)Oc1cccnc1S2(=O)=O`, the ED50 in the test filed under Mus musculus is 10 mg/kg; in the test on Rattus norvegicus, 12 mg/kg.
Taken in the same sequence, the figures for `COc1ccc2c(c1)Oc1cccnc1S2` were greater than 30 mg/kg and greater than 10 mg/kg.
Taken in the same sequence, the figures for `O=S1(=O)c2ccc(Cl)cc2Oc2cccnc21` were 18 mg/kg and greater than 10 mg/kg.
On the same counts, the results for `FC(F)(F)c1ccc2c(c1)Oc1cccnc1S2` are 16 mg/kg and greater than 10 mg/kg.
Consider `O=S1(=O)c2ccccc2Oc2cccnc21`, for which the ED50 was 12 mg/kg in the test listed under Mus musculus and greater than 10 mg/kg in the test on Rattus norvegicus.
With `Clc1ccc2c(c1)Oc1cccnc1S2`, the ED50 in the test listed under Mus musculus is greater than 30 mg/kg; with Rattus norvegicus, greater than 10 mg/kg.

These data come from ChEMBL document CHEMBL1121414, “Central nervous system activity of 7-substituted 1-azaphenoxathiin analogues and their oxidation products” (1980).
